In ChEMBL document CHEMBL3046238, “Synthesis and biological activity evaluation of 1,2,3-thiadiazole derivatives as potential elicitors with highly systemic acquired resistance” (2009):
Calls of active or inactive are those of the source. The rule behind the calls is not given here.

Assays:
Assay type in all cases: functional
Cytospora mali = assay: Antifungal activity against Valsa mali assessed as growth inhibition at 50 ug/mL measured after 2 days post dose; conditions: for inhibition of growth at 50 µg/mL: 48 h, read-out: GI
Alternaria mali = assay: Antifungal activity against Alternaria mali assessed as growth inhibition at 50 ug/mL measured after 2 days post dose; conditions: for inhibition of growth at 50 µg/mL: 48 h, read-out: GI
Sclerotinia sclerotiorum = assay: Antifungal activity against Sclerotinia sclerotiorum assessed as growth inhibition at 50 ug/mL measured after 2 days post dose; conditions: 48 h, read-out: GI
Botrytis cinerea = assay: Antifungal activity against Botryotinia fuckeliana assessed as growth inhibition at 50 ug/mL measured after 2 days post dose; conditions: 48 h, read-out: GI
Puccinia triticina = assay: Antifungal activity against Puccinia triticina inoculated on 500 ug/mL compound pre-treated wheat plants with 3 to 5 leaves assessed as growth inhibition
Procedure, shortened: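 Healthy wheat plants at the 3-5 leaf stage were sprayed with compound (500 μg/mL) and then inoculated with spores. Inhibition percentage was calculated against the corresponding spore stack.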

Ceratobasidium cereale = assay: Antifungal activity against Ceratobasidium cereale assessed as growth inhibition at 50 ug/mL measured after 2 days post dose; conditions: for inhibition of growth at 50 µg/mL: 48 h, read-out: GI
[1] = system: Botryosphaeria berengeriana; assay: Antifungal activity against Botryosphaeria berengeriana assessed as growth inhibition at 50 ug/mL measured after 2 days post dose; conditions: for inhibition of growth at 50 µg/mL: 48 h, read-out: GI
Phytophthora infestans = assay: Antifungal activity against Phytophthora infestans assessed as growth inhibition at 50 ug/mL measured after 2 days post dose; conditions: for inhibition of growth at 50 µg/mL: 48 h, read-out: GI
Procedure, shortened: (§1)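 Compound stock at 500 μg/mL in DMF, diluted with sterile water in the dish and mixed into potato dextrose agar before setting. A 4 mm diameter fungal plug is placed on the plate and cultured at 24-26 °C. Colony diameter is measured after 2 days.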

Rhizoctonia solani = assay: Antifungal activity against Rhizoctonia solani assessed as growth inhibition at 50 ug/mL measured after 2 days post dose; conditions: 48 h, read-out: GI
Alternaria solani = assay: Antifungal activity against Alternaria solani assessed as growth inhibition at 50 ug/mL measured after 2 days post dose; conditions: 48 h, read-out: GI
[2] = system: Fusarium oxysporum f. sp. vasinfectum; assay: Antifungal activity against Fusarium oxysporum f. sp. vasinfectum assessed as growth inhibition at 50 ug/mL measured after 2 days post dose; conditions: for inhibition of growth at 50 µg/mL: 48 h, read-out: GI
[3] = system: Colletotrichum gloeosporioides; assay: Antifungal activity against Glomerella cingulata assessed as growth inhibition at 50 ug/mL measured after 2 days post dose; conditions: for inhibition of growth at 50 µg/mL: 48 h, read-out: GI
Ustilaginoidea virens = assay: Antifungal activity against Villosiclava virens assessed as growth inhibition at 50 ug/mL measured after 2 days post dose; conditions: for inhibition of growth at 50 µg/mL: 48 h, read-out: GI
Fusarium graminearum = assay: Antifungal activity against Fusarium graminearum assessed as growth inhibition at 50 ug/mL measured after 2 days post dose; conditions: for inhibition of growth at 50 µg/mL: 48 h, read-out: GI; procedure, shortened: as §1
Mycosphaerella arachidis = assay: Antifungal activity against Mycosphaerella arachidis assessed as growth inhibition at 50 ug/mL measured after 2 days post dose; conditions: for inhibition of growth at 50 µg/mL: 48 h, read-out: GI
Fusarium oxysporum = assay: Antifungal activity against Fusarium oxysporum assessed as growth inhibition at 50 ug/mL measured after 2 days post dose; conditions: 48 h, read-out: GI
Fusarium fujikuroi = assay: Antifungal activity against Fusarium fujikuroi assessed as growth inhibition at 50 ug/mL measured after 2 days post dose; conditions: for inhibition of growth at 50 µg/mL: 48 h, read-out: GI
Tobacco mosaic virus = assay: Induction of systemic acquired resistance against Tobacco mosaic virus (TMV) in tobacco plants exposed to 500 ug/mL compound through leaf spray followed by 7 days culture under green house conditions assessed as inhibition of viral growth in leaves infected with Tobacco mosaic virus (TMV) measured 72 hr post viral infection by half-leaf juice rubbing method; design: scale not given: the % may be the effect or the level left
Procedure, shortened: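 Tobacco plants received compound by leaf spray or by soil irrigation, with double-distilled water as CK. Newly grown leaves were then rub-inoculated with TMV (5.88×10-2 μg/mL), and plants were kept at 25 °C for 72 h. Lesions on inoculated leaves were counted. Inhibition = (CK−A)/CK×100 from mean lesion numbers versus control.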

| SMILES | inhibition of growth at 50 µg/mL (Sclerotinia sclerotiorum) [%] | inhibition of growth at 50 µg/mL (Botrytis cinerea) [%] | growth inhibition (GI) (Puccinia triticina) | inhibition of growth at 50 µg/mL (Phytophthora infestans) [%] | inhibition of growth at 50 µg/mL (Rhizoctonia solani) [%] | inhibition of growth at 50 µg/mL (Alternaria solani) [%] | inhibition of growth at 50 µg/mL (Fusarium oxysporum) [%] | Activity (Tobacco mosaic virus) | inhibition of growth at 50 µg/mL (Cytospora mali) [%] | inhibition of growth at 50 µg/mL (Alternaria mali) [%] | inhibition of growth at 50 µg/mL (Ceratobasidium cereale) [%] | inhibition of growth at 50 µg/mL [1] [%] | inhibition of growth at 50 µg/mL [2] [%] | inhibition of growth at 50 µg/mL [3] [%] | inhibition of growth at 50 µg/mL (Ustilaginoidea virens) [%] | inhibition of growth at 50 µg/mL (Fusarium graminearum) [%] | inhibition of growth at 50 µg/mL (Mycosphaerella arachidis) [%] | inhibition of growth at 50 µg/mL (Fusarium fujikuroi) [%] | other results |
| --- | --- | --- | --- | --- | --- | --- | --- | --- | --- | --- | --- | --- | --- | --- | --- | --- | --- | --- | --- |
| Cc1ccc(-c2nnc(-c3snnc3C)o2)cc1 | 56 | 2.1 | 11% | 0 | 67.9 | 18.4 | 0 | 0% |  |  |  |  |  |  |  |  |  |  | growth inhibition (GI) (Cytospora mali): inactive; growth inhibition (GI) (Alternaria mali): inactive; growth inhibition (GI) (Ceratobasidium cereale): inactive; growth inhibition (GI) [1]: inactive; growth inhibition (GI) [2]: inactive; growth inhibition (GI) [3]: inactive; growth inhibition (GI) (Ustilaginoidea virens): inactive; growth inhibition (GI) (Fusarium graminearum): inactive; growth inhibition (GI) (Mycosphaerella arachidis): inactive; growth inhibition (GI) (Fusarium fujikuroi): inactive |
| CCCCCCCc1nnc(-c2snnc2C)o1 | 32.1 | 0 | 83% | 100 | 26.6 | 31.6 | 12.5 | 0% | 0 | 38.9 | 0 | 25.4 | 0 | 42.1 | 0 | 34.2 | 0 | 21.1 |  |
| Cc1nnsc1-c1nnc(/C=C/c2ccccc2)o1 | 0 | 0 | 20% | 20 | 0 | 31.6 | 36.3 | 0% | 20.3 | 0 | 0 | 46 | 23.7 | 13.8 | 0 | 36.8 | 27.3 | 21.1 |  |
| Cc1nnsc1-c1nnc(-c2ccc(=O)[nH]c2)o1 | 53.6 | 21.1 | inactive | 31 | 44.4 | 31 | 33.3 | inactive | 47.2 | 27.3 | 13.8 | 23.5 | 24.1 | 13.8 | 22.2 | 13.8 | 0 | 17.6 |  |
| Cc1ccc(-c2nnc(-c3snnc3C)o2)c(Cl)n1 | 0 | 17.2 | 17% | 30 | 22.2 | 0 | 0 | 30% | 22.2 | 24.1 | 13.8 | 38.9 | 0 | 0 | 17.6 | 31 | 23.5 | 17.2 |  |
| Cc1nnsc1-c1nnc(-c2snnc2C)o1 | 32.1 | 0 | 28% |  | 0 | 44.7 | 31.3 | 0% | 0 | 0 | 0 | 38.1 | 0 | 13.8 | 0 | 31.6 | 13.6 | 21.1 | growth inhibition (GI) (Phytophthora infestans): inactive |
